Laboratory results taken from BindingDB's records for doi:10.1021/acs.jnatprod.6b00141 (University of Eastern Piedmont, 2016).

These molecules were tested against Transcription factor p65 (Human, UniProt Q04206) (assay: Inhibition of NFkappaB p65 activation (unknown origin) expressed in human HeLa cells assessed as inhibition of TNFalpha-induced NFkappaB p65 nuclear accumulation pretreated with cells followed by TNFalpha addition by DAPI staining based microscopic analysis).
Sequence of Transcription factor p65 (Q04206 whole entry): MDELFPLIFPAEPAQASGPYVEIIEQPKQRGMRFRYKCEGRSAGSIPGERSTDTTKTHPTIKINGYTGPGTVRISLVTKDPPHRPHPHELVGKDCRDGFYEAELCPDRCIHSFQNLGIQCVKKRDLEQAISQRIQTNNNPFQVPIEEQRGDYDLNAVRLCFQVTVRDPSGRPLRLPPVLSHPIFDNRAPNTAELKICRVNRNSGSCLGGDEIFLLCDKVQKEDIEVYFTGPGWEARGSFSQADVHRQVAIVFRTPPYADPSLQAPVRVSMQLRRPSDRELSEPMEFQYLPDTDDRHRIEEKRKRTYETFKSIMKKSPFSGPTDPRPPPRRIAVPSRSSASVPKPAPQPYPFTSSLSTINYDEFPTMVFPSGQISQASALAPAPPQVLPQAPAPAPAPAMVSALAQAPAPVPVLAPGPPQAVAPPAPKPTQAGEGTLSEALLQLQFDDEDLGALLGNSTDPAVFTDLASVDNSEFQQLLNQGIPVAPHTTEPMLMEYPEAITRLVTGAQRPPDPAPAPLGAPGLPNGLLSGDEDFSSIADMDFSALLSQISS

For CC(=O)O[C@H]1CC/C(C)=C/CC/C(C)=C/C[C@]2(C(C)C)CC[C@@]1(C)O2, which IC50 is on record?
The IC50 was greater than 100 µM.

What follows are molecules tested against Signal transducer and activator of transcription 3 (Homo sapiens, UniProt P40763) (assay: Inhibition of IFNgamma-induced STAT3 activation in human HeLa cells expressing STAT3 (unknown origin) preincubated for 15 mins followed by IFN-gamma addition measured after 6 hrs by luciferase reporter gene assay).
Sequence of Signal transducer and activator of transcription 3 (P40763 whole entry): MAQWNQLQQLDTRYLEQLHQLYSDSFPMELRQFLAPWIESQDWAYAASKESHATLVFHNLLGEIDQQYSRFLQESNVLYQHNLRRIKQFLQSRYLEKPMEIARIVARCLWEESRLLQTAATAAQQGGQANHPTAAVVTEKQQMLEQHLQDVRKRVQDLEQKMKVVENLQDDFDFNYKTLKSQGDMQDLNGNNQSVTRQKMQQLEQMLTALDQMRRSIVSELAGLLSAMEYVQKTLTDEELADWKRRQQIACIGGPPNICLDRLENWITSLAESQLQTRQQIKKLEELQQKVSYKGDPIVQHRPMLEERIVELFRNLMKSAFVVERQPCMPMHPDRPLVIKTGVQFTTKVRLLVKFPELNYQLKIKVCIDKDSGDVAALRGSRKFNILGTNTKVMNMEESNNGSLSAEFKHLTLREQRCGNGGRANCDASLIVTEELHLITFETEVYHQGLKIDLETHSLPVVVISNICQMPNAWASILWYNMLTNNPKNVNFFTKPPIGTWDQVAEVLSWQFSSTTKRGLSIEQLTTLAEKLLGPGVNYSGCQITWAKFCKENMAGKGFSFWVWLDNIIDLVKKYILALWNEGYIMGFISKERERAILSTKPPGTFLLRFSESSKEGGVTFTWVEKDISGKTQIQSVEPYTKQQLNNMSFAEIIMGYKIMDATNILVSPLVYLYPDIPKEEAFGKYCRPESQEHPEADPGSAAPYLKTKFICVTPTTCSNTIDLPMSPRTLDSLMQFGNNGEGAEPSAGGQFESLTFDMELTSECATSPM
Procedure, shortened: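 HeLa-STAT3-Luc reporter cells in DMEM with 10% heat-inactivated FBS. Compounds added 15 min before IFNγ (20 IU). Stimulated 6 h. Cells washed in PBS and lysed 15 min at room temperature in Tris-phosphate pH 7.8 lysis buffer. Luciferase read in centrifuged lysate supernatant. IC50 calculated.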

With CC(=O)O[C@H]1CC/C(C)=C/CC/C(C)=C/C[C@]2(C(C)C)CC[C@@]1(C)O2 as the molecule, how does the IC50 read?
Its IC50 is greater than 50 µM.

How did the IC50 turn out when C/C1=C\CC/C(C)=C/C[C@](O)(C(C)C)CC/C(C)=C/CC1 was run?
The IC50 was greater than 50 µM.

CC1=C2CC/C(C)=C/CC[C@]3(C)O[C@@H]3CC/C(C)=C/[C@@H]2OC1=O was tested. Which IC50 did it give?
Its IC50 is greater than 50 µM.

How did the IC50 turn out when C/C1=C\C[C@]2(C(C)C)CC[C@@](C)(O2)[C@H](O)CC/C(C)=C/CC1 was run?
The IC50 was greater than 50 µM.

How did the IC50 turn out when C/C1=C\CC[C@]2(C)O[C@@H]2C[C@]2(C(C)C)CC[C@@](C)(O2)[C@@H](O)CC1 was run?
Its IC50 is greater than 50 µM.

For CC(=O)O[C@H]1CC/C(C)=C/CC[C@]2(C)O[C@@H]2C[C@]2(C(C)C)CC[C@@]1(C)O2, which IC50 is on record?
The IC50 was greater than 50 µM.

Which IC50 does the source give for CC(=O)O[C@H]1CC[C@@]2(C)O[C@H]2CC/C(C)=C/C[C@]2(C(C)C)CC[C@@]1(C)O2 here?
Its IC50 is greater than 50 µM.

For C/C1=C\C[C@]2(C(C)C)CC[C@@](C)(O2)[C@@H](OC(=O)Cc2ccccc2)CC/C(C)=C/CC1, which IC50 is on record?
The IC50 was greater than 50 µM.

Which IC50 does the source give for C/C1=C\C[C@]2(C(C)C)CC[C@@](C)(O2)[C@@H](O)CC/C(C)=C/CC1 [Incensole] here?
Its IC50 is 15.8 µM.
